# A selection: hits, their analogues and other compounds. The true share with any hit is near 2.5%.
# ABCG2 block – ABCG2 efflux pump inhibitors, primary screen, multiplex with ABCB1, IgMXP3 cells, flow cytometry; JC-1 efflux; 0.1% of 190,000 active; Broad substrate specificity ATP-binding cassette transporter ABCG2 (Homo sapiens), Q9UNQ0; inhibition, % at 6.6 µM;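 active = inhibition above 80%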;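 note: 0% = DMSO and 100% = nicardipine control wells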
#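 Read-out basis: Efflux inhibition in percent versus controls | Test system: ABCG2 IgMXP3 and barcoded ABCB1 CCRF-Adr cell mix | Quantity: 3 million cells/mL in well | Schedule: 10 min at 25 °C | Control set: Nicardipine as high control, DMSO as low control | Reagent: JC-1 as fluorescent efflux pump substrate | Signal: Flow cytometry of retained JC-1 fluorescence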
# ABCB1 block – ABCB1 efflux pump inhibitors, primary screen, cell-based, multiplex, flow cytometry, ABCG2 counter-screen | ATP-dependent translocase ABCB1 (Homo sapiens), P08183 | CCRF-Adr cells, JC-1 efflux | inhibition, % at 6.6 µM | 0.067% of 190,000 active | AID 1326, 2008; in the data active = inhibition above about 40%;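 note: 0% = vehicle and 100% = reference inhibitor; higher value means more JC-1 retained so stronger ABCB1 efflux block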
# MEKK3 PB1 HTS – modulators of MEKK3-MEK5 PB1 binding, primary screen, biochemical, wildtype MEKK3, multiplex bead flow cytometry, Alexa488-MEK5 | Mitogen-activated protein kinase kinase kinase 3 (Homo sapiens), Q99759 | bead-based flow cytometry, Alexa488-MEK5 binding to MEKK3; actives lie on both sides; 0 = blocked by unlabeled MEK5, 100 = vehicle | binding response (% of control), % at 10 µM | 1.4% of 290,000 active;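 active = binding response more than 3 SD above or below the average of its plate-row segment, actives on both sides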;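 note: Alexa488 bead fluorescence after subtracting the streptavidin-only scavenger bead signal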
# Target sequence (Q99759 whole entry, looked up): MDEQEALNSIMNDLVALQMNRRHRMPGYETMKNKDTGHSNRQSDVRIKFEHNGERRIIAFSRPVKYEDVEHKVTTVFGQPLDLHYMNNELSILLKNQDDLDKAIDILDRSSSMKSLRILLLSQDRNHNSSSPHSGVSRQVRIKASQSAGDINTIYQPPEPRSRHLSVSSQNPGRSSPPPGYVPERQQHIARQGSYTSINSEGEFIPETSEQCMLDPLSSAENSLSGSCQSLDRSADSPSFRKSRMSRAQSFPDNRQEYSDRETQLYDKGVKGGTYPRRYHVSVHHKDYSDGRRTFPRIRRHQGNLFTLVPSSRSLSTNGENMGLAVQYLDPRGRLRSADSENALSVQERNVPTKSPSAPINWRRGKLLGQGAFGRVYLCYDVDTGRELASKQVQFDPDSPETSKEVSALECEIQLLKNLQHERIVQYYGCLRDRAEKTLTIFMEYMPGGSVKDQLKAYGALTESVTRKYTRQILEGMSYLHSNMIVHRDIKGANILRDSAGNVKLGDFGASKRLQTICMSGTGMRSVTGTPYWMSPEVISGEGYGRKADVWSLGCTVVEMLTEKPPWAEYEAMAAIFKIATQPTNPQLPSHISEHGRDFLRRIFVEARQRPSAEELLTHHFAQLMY
# MEKK2wt PB1 HTS – modulators of MEK5 binding to wildtype MEKK2, primary screen, biochemical, multiplex bead flow cytometry, Alexa488-MEK5 | Mitogen-activated protein kinase kinase kinase 2 (Homo sapiens), Q9Y2U5 | Alexa488-MEK5 binding to MEKK2 WT; actives lie on both sides | binding response (% of control), % at 10 µM | 1.1% of 290,000 active | AID 1531, 2009; in the data active = binding response below about 67% or above about 130%
# Efflux pump inh – inhibitors of Candida efflux pumps in yeast, primary screen, S. cerevisiae, Nile Red, multiplex; 0.44% of 330,000 active; inhibition, % at 10 µM; S. cerevisiae Candida pump triplex;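 active = plate passing quality check with inhibition over a set limit, or well fluorescence over plate mean plus 4 SD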;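 note: Nile Red retained in pooled yeast measured as flow cytometry median fluorescence; 0% = buffer negative control and 100% = Enniatin B positive control; higher means more Nile Red kept so more efflux inhibition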
# MEKK2 mut-MEK5 – MEK5 binding signal on mutant MEKK2 PB1, primary screen, biochemical, multiplex bead flow cytometry, Alexa488-MEK5; Alexa488-MEK5 binding to MEKK2 mutant; percent response, % at 10 µM; 0.35% of 290,000 active; in the data active = percent response above about 24%, passing the limit was not always enough
# MEKK2wt confirm – modulators of MEK5 binding to wildtype MEKK2, confirmation, biochemical, single concentration, multiplex bead flow cytometry | shares compounds with MEKK3 PB1 HTS | Alexa488-MEK5 binding to MEKK2 WT; actives lie on both sides | binding response (% of control), % at 10 µM | 2.4% of 5,900 active; in the data active = binding response below about 16% or above about 210%; inactive = in between
# MEKK2mut-MEK5 – mutant MEKK2 PB1-MEK5 binding signal retest – biochemical, single concentration, multiplex bead flow cytometry, confirmation; 2% of 5,900 active; shares compounds with MEKK3 PB1 HTS; percent response, % at 10 µM; Alexa488-MEK5 binding to MEKK2 mutant; in the data active = percent response mostly above about 71%, no sharp cut-off; inactive = mostly below about 38%;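 note: higher means compound restores mutant binding toward wildtype level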
# MEKK3-MEK5 inh – MEKK3 wild-type PB1 binding to MEK5, inhibitors, confirmation, biochemical, bead multiplex flow cytometry, single concentration, wildtype; shares compounds with MEKK3 PB1 HTS; Alexa488-MEK5 binding to MEKK3; stronger effect = lower value; binding response (% of control), % at 10 µM; 1.8% of 5,900 active;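 active = binding response below 72% of control, or above a set upper limit, though filed actives all read lower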;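 note: 100% = DMSO only wells and 0% = binding blocked by excess unlabeled MEK5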
# Starred values were filed as active, the others as inactive; . = no result shown; ! = a repeat was not active; [ ] = another dose, or the depositor's remark.
SMILES,ABCG2 block,ABCB1 block,MEKK3 PB1 HTS,MEKK2wt PB1 HTS,Efflux pump inh,MEKK2 mut-MEK5,MEKK2wt confirm,MEKK2mut-MEK5,MEKK3-MEK5 inh
CN1/C(=C\C=C\C2=[N+](C)c3ccc4ccccc4c3C2(C)C)C(C)(C)c2ccccc21,-5,-1,89,.,106*,-21,.,.,.
COc1cccc(CNCCc2c[nH]c3ccccc23)c1OC,4,1,107,147*,0,44,114,3,103
CC(=NCCCn1ccnc1)c1c(O)n(C2CCCCC2)c(=O)[nH]c1=O,.,.,132*,113,0,23,103,-2,106
C=Cn1ccnc1P(=S)(c1nccn1C=C)C1CCCCC1,-1,0,.,.,0,.,.,.,.
O=C1NC(=S)N(c2ccc(F)cc2)C(=O)/C1=C/c1ccco1,.,.,98,94,0,0,.,.,.
Cn1c(O)c(Cc2cccc(Cl)c2Cl)c(=O)n(C)c1=O,.,.,101,104,0,1,.,.,.
CN(C)c1ccc2c(c1)N=C(c1ccco1)OP2(=S)N1CCOCC1 (configuration not stated),0,0,102,99,0,2,.,.,.
c1ccc(OCC2CO2)cc1 (configuration not stated),.,.,.,.,0,.,.,.,.
COc1cccc(CNC(=O)CCC(=O)N2C[C@H]3C[C@H](C2)c2cccc(=O)n2C3)c1OC,.,.,103,103,0,0,.,.,.
CCOc1cc(C2C(C#N)=C(N)Oc3c2c(=O)oc2ccccc32)ccc1OC(=O)c1cccs1 (configuration not stated),-8,2,129*,100,1,0,94,-1,102
O=C1NC(=O)C(CCc2ccncc2)(Cc2ccc([N+](=O)[O-])cc2)C(=O)N1,2,0,140*,107,0,0,100,2,100
NCCCN1CCN(c2ccccc2)CC1,.,.,98,152*,0,28,133,25,101
C=Cn1ccnc1P(=S)(c1ccn(C)c1)c1nccn1C=C,1,0,97,97,0,0,.,.,.
COC(=O)C1=C(c2c(C)noc2C)C[C@@H]2CC[C@H]1N2C(=O)NCC1CC1,.,.,.,.,0,.,.,.,.
Cc1[nH]c2ccc(O)cc2c1CCN,.,.,.,.,0,.,.,.,.
C/C(=N\Nc1ccccc1)c1c(O)n(Cc2ccccc2)c(=O)[nH]c1=O,1,0,99,95,0,-3,.,.,.
O=c1[nH]c(O)c(/C=C2/C=CC(c3cc(Cl)ccc3Cl)=N2)c(=O)[nH]1,.,.,109,63*[inhibitor],0,1,66,-14,95
CCN(CC)c1ccc(CN(C)CCc2ccc(OC)c(OC)c2)cc1,2,2,115,135*,0,24*,114,7,107
CC[C@@H](CO)NC(=O)[C@@H]1C=C2c3cccc4c3c(cn4C)C[C@H]2N(C)C1,12,1,66*![inhibitor],38*![inhibitor],0,7,109,7,104
OC1(CN2CCOCC2)C2CC3CC(C2)CC1C3 (configuration not stated),2,1,102,99,0,-2,.,.,.
C[n+]1c2ccccc2nc2ccc(NCCO)cc21,.,.,85,95,1.8*,0,.,.,.
O=C(N/N=C/c1c(O)n(CCC2=CCCCC2)c(=O)[nH]c1=O)c1ccccc1,1,0,149*,111,0,1,100,-1,104
CCN(CC)c1ccc(/C=N/c2sc3c(c2C#N)C2CCN3CC2)c(O)c1,4,2,109,96,0,92*,84,-22,93
CNc1ccc2nc3ccccc3[n+](C)c2c1,.,.,88,2.0*[inhibitor],6.0*,-5,95,6,94
O=c1cccc2n1CC1CC2CN(Cc2ccc3c(c2)OCO3)C1 (configuration not stated),.,.,2.0*[inhibitor],-1.0*[inhibitor],0,-27,109,16,109
SMILES,ABCG2 block,ABCB1 block,MEKK3 PB1 HTS,MEKK2wt PB1 HTS,Efflux pump inh,MEKK2 mut-MEK5,MEKK2wt confirm,MEKK2mut-MEK5,MEKK3-MEK5 inh
COC(C)(C)CCCC(C)C/C=C/C(C)=C/C(=O)OC(C)C (configuration not stated),.,.,.,.,0,.,.,.,.
CCCCCCCSc1cc(OC)c(CCN(C)C)cc1OC,1,0,104,147*,0,28*,155,21,100
Cc1ccc(N2C(=O)NC(=O)C(CCc3ccccn3)(Cc3ccc(F)cc3)C2=O)cc1 (configuration not stated),-1,0,89,92,0,-6,.,.,.
Cc1ccc(C(=O)N[C@@H](C)CN2C3=NC[C@H](Cc4ccccc4)N3C[C@H]2Cc2ccc(O)cc2)cc1Br,.,.,112,168*,0,31*,155,25,88
COc1cc2c(cc1OC)C(C(=O)N(C)C1CCCCC1)C1CCCCN1C2=O (configuration not stated),-3,2,95,93,0,-1,.,.,.
CCCCCCCCCOc1ccc2[nH]cc(CCN)c2c1,1,.,114,252*,.,34*,.,.,.
Cc1[nH]c2ccc(OCc3ccccc3)cc2c1CCN,.,.,110,162*,1,18,133,14,105
O=c1[nH]c(=O)n(C2CCCCC2)c(O)c1C=NCCCn1ccnc1,3,0,.,.,0,.,.,.,.
CC(N)Cc1c[nH]c2ccc(OCc3cccs3)cc12 (configuration not stated),.,.,119,140*,0,11,108,7,104
O=C(O)CCn1cc(C=C2C(=O)NC(=O)NC2=O)c(-c2cc3ccccc3oc2=O)n1,0,0,102,99,0,-6,.,.,.
